L929 necroptosis = blocks zVAD induced death of L929 cells | L929 zVAD necroptosis rescue, ATP luminescence, 24 h; with zVAD 60 µM | viability rescue, % at 10 µM | hit rate 0.38% among 220,000 | AID 1377;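 active = activation, scaled between plate controls, above about 75%, limit read from the data; inactive = activation under that limit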
STAT1 blocker = STAT1 signaling inhibition; hit rate 0.35% among 200,000; inhibition, % at 5.5 µM; NIH 3T3 STAT1-luciferase reporter, IFN-gamma, luminescence;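 active = inhibition above a set limit, the mean inhibition across all tested compounds plus 3 SD, cut at about 34% in these data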
STAT3 inh = inhibitors of IL-6 induced STAT3 signaling; inhibition, % at 5.5 µM; U3A cells, IL-6 STAT3-luciferase reporter, luminescence; host cell line lacks STAT1; AID 862; hit rate 0.89% among 190,000;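 active = inhibition above the mean inhibition across all screened compounds plus 3 SD, cut at about 44% in these data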
TNF death inh = TNF-alpha cell death inhibition in Jurkat FADD-/- cells; AID 463075; Jurkat FADD-/- TNF necroptosis rescue, ATP luminescence, 24 h; 0 = TNF only, 100 = no-TNF cells; activation (protection from cell death), % at 10 µM; hit rate 0.068% among 220,000;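 active = activation, meaning protection from cell death, of at least 50% relative to plate controls; inactive = activation below 50%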;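 note: necroptosis triggered by 40 ng/mL TNF-alpha added together with compound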
STAT3 act = increases IL-6 driven STAT3 reporter signal; activation (% of control), % at 5.6 µM; hit rate 0.91% among 190,000; AID 871; U3A cells, IL-6 STAT3-luciferase reporter, luminescence; 100% = signal with IL-6 EC80 alone;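 active = activation above the screen-wide mean of compound activation plus 3 SD, cut at about 130% in these data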
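Material: human STAT1-deficient U3A cells with stable STAT3-luciferase reporter / Probe or stimulus: IL-6 stimulus at 33 ng/mL final / Schedule: 1 h compound pre-exposure, 6 h IL-6 stimulation, 37 °C / Technique: luminescence / Read-out basis: percent of IL-6-only median luminescence / Control set: IL-6-only high control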
Each line names hits and unclear results; the compound was inactive in the other large screens. This is a sample that favours compounds with a hit; in the whole collection about 2.1% have one here.

Cc1[nH]c(=O)c(C(=O)/C=C/c2ccccc2F)c2c1CCCC2	L929 necroptosis 92.2
CC1=C(C(=O)Nc2ccccc2)C(c2coc3ccccc3c2=O)C2=C(CCCC2=O)N1 (centres undefined)	none
C=CC[n+]1ccc(/C=C2\C=Cc3cc(C)ccc3N2CC)c2ccccc21	STAT1 blocker 36.0, STAT3 inh 86.3
N/C(=N\OC(=O)/C=C/c1ccccc1Cl)c1ccccn1	STAT1 blocker 43.0, STAT3 inh 69.4
Cn1c(=NC(=O)c2cccc([N+](=O)[O-])c2)sc2ccccc21	STAT3 act 135.8
O=C(c1cc2ccccc2oc1=O)N(Cc1ccccc1)Cc1ccc2c(c1)OCO2	STAT3 act 134.9
O=C(NCC12CC3CC(CC(C3)C1)C2)c1nc2ncccn2n1	none
COCCn1c(SCC(=O)c2c[nH]c3ccccc23)nnc1-c1ccncc1	STAT3 act 135.5
Cc1nc2ccccc2c2c1C(=O)N(c1cccc(C(=O)O)c1)C2=O	none
CCOc1ccc(C2/C(=C(\O)c3ccc(OC)c(OC)c3)C(=O)C(=O)N2c2cc(C)on2)cc1OC (centres undefined)	none
CC1CCCN(Cc2nc3c(c(=O)n(C)c(=O)n3C)n2CC(N)=O)C1 (centres undefined)	none
Cc1cc(NC(=O)Nc2ccc(F)c(Cl)c2)no1	none
O=C(Nc1ccccc1)c1ccc(F)c(S(=O)(=O)N2CCOCC2)c1	none
CN(C)S(=O)(=O)c1cccc(C(=O)OCC(=O)Nc2sccc2C#N)c1	STAT3 act 133.8
O=C(NC1CCCCC1)c1ccccc1-c1ccccc1	none
O=C(Cn1cnc2ccc(Cl)cc2c1=O)c1cccs1	TNF death inh 67.2
N#Cc1ccc(Cl)cc1NC(=O)COC(=O)c1ccc(S(=O)(=O)N2CCCC2)cc1	STAT3 act 133.8
COc1ccc(-c2cc3nc4n(c(=O)c3s2)CCC4)cc1	STAT1 blocker 65.1, STAT3 inh 92.5
CCOC(=O)Cn1cc(C#N)c2ccccc21	none
COc1cc(/C=N/Nc2nn3cnnc3c3ccccc23)ccc1O	STAT1 blocker 36.2, STAT3 inh 57.5
Cc1c(NC(=O)NC(=O)c2ccc(F)cc2)c(=O)n(-c2ccccc2)n1C	none
O=C(NCC1CCCO1)c1ccc2c(=O)n(Cc3ccco3)c(SCC(=O)N3CCCC3)nc2c1 (centres undefined)	STAT1 blocker 35.3
O=C(Nc1nc2c(s1)CCc1ccccc1-2)c1cccs1	none
CC1CCc2nc(NC(=O)c3ccco3)sc2C1 (centres undefined)	STAT1 blocker 42.5, STAT3 inh 97.1
Cc1ccc(C)c(/C(O)=C2\C(=O)C(=O)N(CCCN3CCOCC3)C2c2cccnc2)c1 (centres undefined)	none
Cc1cc(/C=c2/sc3nc4ccccc4n3c2=O)c(C)n1-c1ccccn1	STAT1 blocker 85.9, STAT3 inh 104.4
Cc1nc(N=C(N)N)nc2ccccc12	none
COc1ccc(-c2cc3nc4n(c(=O)c3s2)CCCCC4)cc1	none (no result: STAT1 blocker, STAT3 inh, STAT3 act)
O=C(CCl)N=c1sccn1Cc1cccc2ccccc12	STAT1 blocker 92.1, STAT3 inh 81.3
COc1ccccc1C(=O)Nc1cccc(Oc2c(F)c(F)c(F)c(F)c2F)c1	none (no result: STAT1 blocker, STAT3 inh, STAT3 act)
CCOC(=O)c1cc2c(C)n(-c3ccc(OCC)cc3)c(C)c2ccc1=O	none
COc1ccccc1-[n+]1c(C)cc(/C=C2\Sc3ccccc3N2C)cc1C	none (no result: STAT1 blocker, STAT3 inh, STAT3 act)
Cc1nn(Cc2ccc(Cl)cc2)c(C)c1NC(=O)c1cc(-c2ccco2)on1	none
COc1ccc(-c2nsc3c(N4CCCCC4C)ncnc23)cc1 (centres undefined)	STAT1 blocker 80.6, STAT3 inh 98.7
Brc1cc2c(cc1/C=N/Nc1nc3ccccc3s1)OCO2	none
COc1ccc(-c2cc(C(F)(F)F)n3nc(C(=O)N(C)Cc4ccccc4)cc3n2)cc1OC	none
CC(=O)Nc1cccc(C(=O)OC(C(=O)c2ccc(C)c(C)c2)c2ccccc2)c1 (centres undefined)	L929 necroptosis 83.2
Cc1ccccc1OCCSc1nc(N(C)C)nc(N(C)C)n1	none
Oc1oc(-c2cccc3ccccc23)nc1/C=N/c1nccs1	none
CCOC(=O)c1nnn(-c2nc(N(C)C)nc(N(C)C)n2)c1C	none
S=C(Nc1ccccc1)Nc1ccc(OCc2ccc(Cl)cc2Cl)cc1	STAT1 blocker 58.7, STAT3 inh 64.1
CC1=C(C(=O)OCCOc2ccccc2)C(c2coc3ccccc3c2=O)C2=C(CCCC2=O)N1 (centres undefined)	none
O=C(Nc1cc2ccccc2oc1=O)c1ccccc1	STAT1 blocker 76.3, STAT3 inh 96.1
COc1ccc(-c2c(C#N)c(N)nc3c2CCC3)cc1	none
COc1ccc(C(=O)O/N=C(/c2ccccc2)c2ccncc2)cc1	none
O=C1c2ccccc2C(=O)c2c1cccc2N1CCOCC1	none
O=C(c1ccc(Cl)cc1)c1oc2ccccc2c1CS(=O)c1ccc(Cl)cc1 (centres undefined)	none
C=CCNC(=O)COC(=O)c1nc2nccc(C)n2n1	none
O=C(O)c1ccc(Cl)c(S(=O)(=O)Nc2ccc3cn[nH]c3c2)c1	STAT3 act 135.3
OC(CN1C2=NCCCN2c2ccccc21)c1ccc2c(c1)OCO2 (centres undefined)	none
C/C(CC(=O)NCc1ccco1)=N\NC(=O)C(c1ccccc1)c1ccccc1	L929 necroptosis 76.8
CCN1C(=O)/C(=C/C=C2/SCCN2C)SC1=S	STAT3 inh 59.0
COc1ccccc1NS(=O)(=O)c1cccc(C(=O)N/N=C(\C)c2ccc3c(c2)OCCO3)c1	none
C=C(C)C(=O)Nc1cccc(C2=NOC3(C2)C[C@@H](C(N)=O)N(C(=O)/C=C/CC)C3)c1 (some centres undefined)	none (no result: STAT1 blocker, STAT3 inh, STAT3 act)
S=C1NCN(C2CCCCC2)CN1Cc1ccccc1	none
CN1C(=O)N(C)C2C1N(CN1CCCCC1)C(=O)N2CN1CCCCC1 (centres undefined)	none
N/C(=N\OCc1ccc([N+](=O)[O-])cc1)c1ccccn1	STAT1 blocker 90.0, STAT3 inh 110.3
O=C(c1ccccc1)N1CCN(S(=O)(=O)c2ccccc2)CC1	none (no result: STAT1 blocker, STAT3 inh, STAT3 act)
Cc1ccc(N2C(=O)c3ccccc3C2=O)cc1	none (no result: STAT1 blocker, STAT3 inh, STAT3 act)
N/C(=N\OC(=O)c1ccccc1)c1ccccn1	STAT1 blocker 71.0, STAT3 inh 71.8
CCCc1ccc(-c2ccc(F)c(N)c2)nc1	STAT1 blocker 36.6, STAT3 inh 96.6
O=C(CCl)N=c1sccn1Cc1ccc(Cl)cc1Cl	STAT1 blocker 89.8, STAT3 inh 59.7
CN(C)c1ccc(/C=N/N=C2/NC(=O)/C(=C/c3ccc([N+](=O)[O-])cc3)S2)cc1	STAT1 blocker 34.6
COc1ccc(C)cc1N(C(=O)COc1cccc(F)c1)c1nc2ccccc2s1	STAT3 act 134.3
O=C(Nc1nc(-c2ccc3c(c2)OCO3)cs1)C1CC1	L929 necroptosis 75.9
O=C(Cn1cnc2ccc(Br)cc2c1=O)c1cccs1	TNF death inh 73.6
CCN=C1NN=C(c2cc(C)n(Cc3ccco3)c2C)CS1	STAT1 blocker 44.6, STAT3 inh 81.7
Cc1ccccc1NC(=O)COC(=O)C1(C)CC1(Cl)Cl (centres undefined)	none
CC(C)COC(=O)Cn1cnc2ccc(Br)cc2c1=O	TNF death inh 56.9

Screening data as filed in PubChem BioAssay.
